This is an account of results in ChEMBL document CHEMBL4130598, “Discovery of New Sulfonamide Carbonic Anhydrase IX Inhibitors Incorporating Nitrogenous Bases” (ACS Med Chem Lett, 2017).

The structures appear in SMILES notation. Active and inactive are the calls of the source. The calls are words filed in the database; no cut-off is given here.

In assay [1] the test system is HT-29. Kind of assay: Cytotoxicity in human HT-29 cells assessed as reduction in cell viability at 30 to 300 uM incubated for 16 hrs under normoxic conditions by MTT assay. The assay is classed as functional, cell-based. An outline of the steps:
(§1)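 HT-29 human colon cancer cells seeded at 1 × 10^4 per well and exposed to 30−300 μM for 16 or 48 h, under normoxia (20% O2) or hypoxia (0.1% O2). Viability is given relative to untreated control set at 100%, as mean ± SEM of three experiments, with significance tested against 0 μM.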
On the technique in general: Tetrazolium dyes change colour on reduction, which living cells bring about.

For another assay, the target named is Carbonic anhydrase 9 (Homo sapiens, UniProt Q16790). The assay is described as follows: Inhibition of human carbonic anhydrase 9 incubated for 15 mins by stopped flow CO2 hydrase assay.
In assay [2] the test system is HT-29. Kind of assay: Cytotoxicity in human HT-29 cells assessed as reduction in cell viability at 30 to 300 uM incubated for 48 hrs under hypoxic conditions by MTT assay. The assay is classed as functional. The gist of the method:
as §1

For assay [3], the system named is HT-29. Kind of assay: Cytotoxicity in human HT-29 cells assessed as reduction in cell viability at 30 to 300 uM incubated for 16 hrs under hypoxic conditions by MTT assay.
The target of the next assay is Carbonic anhydrase 1 (Homo sapiens, UniProt P00915). The assay is described as follows: Inhibition of human carbonic anhydrase 1 incubated for 15 mins by stopped flow CO2 hydrase assay.
The subject of assay [4] is HT-29. Kind of assay: Cytotoxicity in human HT-29 cells assessed as cell mortality at 30 to 300 uM incubated for 16 hrs under normoxic conditions by MTT assay. Format: functional.

Carbonic anhydrase 1, sequence (P00915 whole entry): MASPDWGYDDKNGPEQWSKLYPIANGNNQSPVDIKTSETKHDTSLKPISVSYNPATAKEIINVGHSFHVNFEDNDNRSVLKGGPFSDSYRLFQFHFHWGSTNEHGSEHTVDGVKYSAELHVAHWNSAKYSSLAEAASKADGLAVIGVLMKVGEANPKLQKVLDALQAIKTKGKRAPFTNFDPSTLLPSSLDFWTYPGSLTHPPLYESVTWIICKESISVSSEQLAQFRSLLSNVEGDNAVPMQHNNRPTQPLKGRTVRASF

What is called Ki is the equilibrium dissociation constant of an inhibitor or competing ligand from its target. Low readings indicate tighter binding, high ones weaker binding. Turning to `NS(=O)(=O)c1ccc(NC(=O)Cn2ccc(=O)[nH]c2=O)cc1`, the outcome with HT-29 [1] was Active. Also, at Carbonic anhydrase 9, the Ki worked out at 25.7 nM. Besides, the Activity in the assay with HT-29 [2] is given as 25 - 30%. In addition, the outcome in the assay with HT-29 [3] was inactive. Take `Nc1ncnc2c1ncn2Cc1cn(-c2cccc(S(N)(=O)=O)c2)nn1`: the Ki at Carbonic anhydrase 1 was over 10000 nM; on Carbonic anhydrase 9 it was 1310 nM. In the case of `CN(C)/C=N/c1ncnc2c1ncn2CC(=O)NCCc1ccc(S(N)(=O)=O)cc1`, the Ki at Carbonic anhydrase 9 was 113 nM. The same measure, in the same setting: to `CN(C)/C=N/c1ncnc2c1ncn2CC(=O)Nc1ccc(S(N)(=O)=O)cc1` belongs 40 nM; to `NS(=O)(=O)c1cccc(-n2cc(Cn3ccc(=O)[nH]c3=O)nn2)c1`, 460 nM.

For the compound `NS(=O)(=O)c1cccc(NC(=O)Cn2ccc(=O)[nH]c2=O)c1`, the Ki on Carbonic anhydrase 9 worked out at 3120 nM.

For the compound `Nc1ncnc2c1ncn2CC(=O)NCCc1ccc(S(N)(=O)=O)cc1`, the Activity in the assay with HT-29 [4] is on record as 10 - 15%. Moreover, on Carbonic anhydrase 9, the Ki stood at 11.4 nM. The outcome with HT-29 [3] was inactive. For `NS(=O)(=O)c1ccc(CCNC(=O)Cn2ccc(=O)[nH]c2=O)cc1`, the inhibitory constant (Ki) at Carbonic anhydrase 9 was 46 nM. Take `Nc1ncnc2c1ncn2CCOc1ccc(S(N)(=O)=O)cc1`: the Activity was 10 - 15% in the assay on HT-29 [4] and 25 - 30% in the assay with HT-29 [2]. In addition, in the assay with HT-29 [1], the outcome was Active. On Carbonic anhydrase 9, this compound displayed an inhibition constant Ki of 29.9 nM. Further, the outcome in the assay with HT-29 [3] was inactive.

On to `CN(C)/C=N/c1ncnc2c1ncn2CC(=O)NCc1ccc(S(N)(=O)=O)cc1`, for which the Ki at Carbonic anhydrase 9 is 166 nM. In other words, the sub-micromolar range. With `Nc1ncnc2c1ncn2CC(=O)Nc1cccc(S(N)(=O)=O)c1`, the inhibition constant (Ki) at Carbonic anhydrase 1 is over 10000 nM; on Carbonic anhydrase 9, 428 nM. Consider `Nc1ncnc2c1ncn2CC(=O)Nc1ccc(S(N)(=O)=O)cc1`, for which the Activity was 10 - 15% in the assay on HT-29 [4] and 25 - 30% in the assay on HT-29 [2]. For the same compound, the outcome in the assay with HT-29 [1] and in the assay with HT-29 [3] was Active. On Carbonic anhydrase 9, this compound gave a Ki of 16.9 nM. For the compound `NS(=O)(=O)c1ccc(CNC(=O)Cn2ccc(=O)[nH]c2=O)cc1`, the Ki at Carbonic anhydrase 9 worked out at 405 nM. As to `Nc1ncnc2c1ncn2Cc1cn(-c2ccc(S(N)(=O)=O)cc2)nn1`, at Carbonic anhydrase 9, affinity was put at a Ki of 1.9 nM. On the same count and under the same terms, to `NS(=O)(=O)c1ccc(-n2cc(Cn3ccc(=O)[nH]c3=O)nn2)cc1` belongs 4.8 nM.

As for `CN(C)/C=N/c1ncnc2c1ncn2CC(=O)Nc1cccc(S(N)(=O)=O)c1`, the results for the Ki on Carbonic anhydrase 1 and on Carbonic anhydrase 9 were over 10000 nM and 2810 nM, respectively. `NS(=O)(=O)c1ccc(O)c(NC(=O)Cn2ccc(=O)[nH]c2=O)c1`: at Carbonic anhydrase 9, the Ki came out at 439 nM.

The compound `Nc1ncnc2c1ncn2CC(=O)NCc1ccc(S(N)(=O)=O)cc1` displayed a Ki at Carbonic anhydrase 9 of 45.2 nM. Compared with the last compound, the Ki is about 9.7-fold lower.
